In the library only some 1.4% were active in any assay of this set; here they are far more common.
HTRA1 inhibitor – HTRA1 (human) protease inhibition | inhibition, % at 5.96 µM | AID 504803 | recombinant HTRA1, FP-rhodamine activity-based probe, fluorescence polarization | Q92743 | 340,000 compounds, 0.5% hits; in the data active means inhibition above about 36%
Target sequence (Q92743 whole entry, looked up): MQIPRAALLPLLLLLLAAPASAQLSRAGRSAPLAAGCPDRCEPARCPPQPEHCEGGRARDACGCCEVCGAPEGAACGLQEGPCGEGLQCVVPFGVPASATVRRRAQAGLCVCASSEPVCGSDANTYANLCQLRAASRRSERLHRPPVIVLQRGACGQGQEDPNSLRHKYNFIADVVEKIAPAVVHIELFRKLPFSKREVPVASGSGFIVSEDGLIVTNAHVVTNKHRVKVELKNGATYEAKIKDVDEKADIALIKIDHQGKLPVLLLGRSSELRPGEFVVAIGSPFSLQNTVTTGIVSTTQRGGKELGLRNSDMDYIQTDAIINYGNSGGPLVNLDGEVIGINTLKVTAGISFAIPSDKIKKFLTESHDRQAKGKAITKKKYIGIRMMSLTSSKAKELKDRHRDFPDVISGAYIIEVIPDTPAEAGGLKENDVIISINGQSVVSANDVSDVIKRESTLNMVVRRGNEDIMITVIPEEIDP
SIAE inh – inhibitors of human sialic acid acetylesterase SIAE. SIAE FP-Rh probe binding, fluorescence polarization. inhibition, % at 9.66 µM. 370,000 compounds, 0.69% hits. AID 1053197;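 active means inhibition above a cutoff: mean of compounds within the control limits plus 3 SD of those, cut at about 17% in these data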
ABHD4 inh – ABHD4 (mouse) inhibition, primary FP screen; purified mABHD4, FP-Rh probe fluorescence polarization; inhibition, % at 8.92 µM; 370,000 compounds, 0.54% hits; AID 720543;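 active means inhibition exceeding the mean over every tested compound plus 3 SD, cut at about 30% in these data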
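Assay system: mouse ABHD4 enzyme, wild type / Also added: fluorescent activity-based probe FP-Rh / Doses: single nominal dose of 8.92 µM, 0.89% DMSO final / Timing: 45 min compound pre-incubation plus 60 min probe step, 25 °C / Signal: FP readout, ex 525 nm / em 598 nm / Control set: S159A mutant/DMSO as 100%, compound-well median as 0%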
RBBP9 inhibitor – blocks human serine hydrolase RBBP9; 220,000 compounds, 0.2% hits; recombinant RBBP9, FP-Rh probe fluorescence polarization; O75884; inhibition, % at 7.94 µM;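 active means inhibition above the campaign mean of all tested compounds plus 3 SD, cut at about 14% in these data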
Target sequence (O75884 whole entry, looked up): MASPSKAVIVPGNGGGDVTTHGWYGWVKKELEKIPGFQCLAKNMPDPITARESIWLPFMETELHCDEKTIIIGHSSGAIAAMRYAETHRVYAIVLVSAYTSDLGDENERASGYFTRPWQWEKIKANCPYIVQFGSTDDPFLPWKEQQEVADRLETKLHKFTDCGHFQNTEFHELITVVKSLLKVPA
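Assay system: recombinant human RBBP9; Reagent: Serine-hydrolase probe FP-Rh, 375 nM pre-mixing; Doses: 7.94 µM single dose, 0.794% DMSO; Incubation: 30 min then 45 min, 25 °C; Detection: fluorescence polarization (mP), excitation 525 nm, emission 598 nm; Evaluation: percent inhibition from mP, scaled between DMSO and no-protein wells.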
A number is an active result; – = inactive; · = no result given.

SMILES | HTRA1 inhibitor | SIAE inh | ABHD4 inh | RBBP9 inhibitor
COc1ccc(C(=O)Oc2c(CN3CCOCC3)cc(Cl)c3cccnc23)cc1 | 40 | – | – | –
Cc1cccc(Oc2ncnc(N)c2[N+](=O)[O-])c1C | – | – | – | –
CC(=O)Oc1ccc(C23c4ccccc4C2(OC(C)=O)c2cc(OC(C)=O)ccc23)cc1 (configuration not stated) | – | – | – | ·
CCN1C(=O)[C@H]2[C@@H](c3ccc(C)cc3)N3C(=O)N(c4ccccc4)C(=O)[C@@]3(C)[C@H]2C1=O | – | – | – | ·
CCN(CC)CCNc1ncnc2c1[nH]c1ccc(OC)cc12 | · | · | · | –
COc1cccc(N2C(=O)CC(Nc3ccc(N4CCOCC4)cc3)C2=O)c1 (configuration not stated) | 51 | · | · | –
CCCC1C2CN(C(C)C)CC=C2C(C#N)=C(N)C1(C#N)C#N (configuration not stated) | – | 24 | – | –
COC(=O)C(NC(=O)c1ccccc1)=C1C=C(C)OC(C)=C1 | – | 18 | – | –
CCOC(=O)N1CCN(C(=O)CCS(=O)(=O)c2ccc(Br)s2)CC1 | – | 17 | – | –
CCn1cc(C(=O)O)c(=O)c2cnc(N3CCN(C(=S)NC(=O)c4ccc(OC)cc4)CC3)nc21 | – | 17 | – | ·
CCCCNC(=O)Oc1c(Br)cc2sc(=O)oc2c1Br | · | · | · | 21
C=C1[C@@H](OC(C)=O)C=C[C@@]2(C)C=CC(=O)[C@@](C)(OC(C)=O)[C@@H]2[C@@H](OC(C)=O)[C@]2(O)[C@@H](C)C(=O)O[C@H]2[C@H]1Cl | · | – | – | ·
COc1ccc(Cn2c(NC(=O)c3ccccc3)nc(Cc3ccccc3)c2Cc2ccccc2)c(OC)c1 | · | – | – | ·
CCCC(=O)N1CCOCC1c1cc(C(=O)Nc2ccccc2)no1 (configuration not stated) | · | – | – | ·
C[C@H](CO)N1C[C@H](C)[C@@H](CN(C)C(=O)Nc2ccccc2)Oc2c(NC(=O)C3CCCCC3)cccc2C1=O | – | 18 | – | ·
COC(=O)C1=C(C)N(C)C(=NCc2ccc(OC)cc2)NC1c1cccc(C(F)(F)F)c1 (configuration not stated) | · | – | – | ·
CCOC(=O)c1c(NC(C)=O)sc2c(O)c(Br)cc(Br)c12 | – | – | 36 | –
Nc1ccccc1C(=O)NC1CCCNC1=O (configuration not stated) | · | – | – | ·
COC(=O)[C@]12C[C@H](CC(=O)NCCCCc3ccccc3)C(=O)N(Cc3ccco3)C1=C[C@H](C1CCCC1)O[C@@H]2C | · | – | – | ·
CC1Oc2cc3oc4c(O)c(O)ccc4c(=O)c3c(O)c2C1(C)C (configuration not stated) | 72 | · | · | ·
COC(=O)C1CN(CCc2ccccc2)CCS(=O)(=O)N1Cc1ccccc1F (configuration not stated) | · | – | – | ·
O=C(N/N=C/c1cc2c(c([N+](=O)[O-])c1)OCO2)c1ccncc1 | – | – | – | ·
Cc1ccc(Nc2nc(-c3c(C)nc4ccccn34)cs2)cc1 | – | – | 35 | –
Cc1ccccc1Br | · | – | – | ·
CCC(=O)NCCSc1c[nH]c2ccccc12 | – | – | – | –
SMILES | HTRA1 inhibitor | SIAE inh | ABHD4 inh | RBBP9 inhibitor
O=C(N/N=C/c1cc(Br)ccc1O)C(=O)Nc1ccccc1OC(F)(F)C(F)F | 46 | – | – | –
COc1ccc(S(=O)(=O)/N=C2/NC(=O)/C(=C/c3ccco3)S2)cc1 | – | – | – | –
O=C(c1ccc2nc(-c3ccco3)c(-c3ccco3)nc2c1)N1CCN(c2ncccn2)CC1 | – | 35 | 33 | –
CCCc1ccc(-c2cc(NC(=O)Cc3c(C)[nH]c4ccccc34)ccc2N(C)c2cccnc2)cc1 | · | – | 37 | ·
C=C(C)Cn1c2ccc(NC(=O)CCc3cccc(Cl)c3)cc2c(=O)n1C | · | – | – | ·
Cc1ncc(CO)c(/C=N/NC(=S)Nc2cccc(Cl)c2)c1O | 43 | · | · | –
CN1CCN(c2ccc(-c3cc(NC=O)c4ncc(-c5ccc(F)c(Cl)c5)n4c3)cc2)CC1 | · | 18 | – | ·
Cc1ccc(SCC(=O)OCc2csc(CC(=O)Nc3ccccc3C)n2)cc1C | – | – | – | ·
O=C(c1ccncc1)N1CC[C@H]2[C@H](CCCN2Cc2ccccc2)C1 | · | – | – | ·
CSc1ncccc1C(=O)Nc1cccc(S(=O)(=O)N2CCCCC2)c1 | – | – | – | ·
COC(=O)[C@H](CC(C)C)N(CCCc1cn(Cc2ccccc2)nn1)S(=O)(=O)c1ccccc1Br | · | – | – | ·
O=C(NCCO)Nc1ccc2nc(-c3ccco3)c(-c3ccco3)nc2c1 | · | · | · | 15
CCN(CC)CCCNC(=O)c1cc2cc(Cl)ccc2nc1N | · | – | – | ·
C/C(CC(=O)Nc1ccc(Cl)c(C(F)(F)F)c1)=N\NC(=O)c1cc2ccccc2cc1O | – | 40 | – | –
COc1ccc(S(=O)(=O)Nc2ccc(O)c3ccccc23)cc1 | – | – | 37 | –
CC(=O)c1cc(O)c2ccccc2c1O | – | – | 39 | –
S=C1Cc2ccccc2N1 | – | – | 34 | –
S=C(c1ccc(-c2cccc(Cl)c2)o1)N1CCCCC1 | – | – | – | –
CC(=O)c1ccc(NC(=O)c2ccc3nc(-c4ccco4)c(-c4ccco4)nc3c2)cc1 | 39 | · | · | –
CN1CCN(C(=O)Cn2c(=O)oc3cc(S(=O)(=O)NCc4ccccc4)ccc32)CC1 | – | 25 | – | –
COCC(=O)N(C)[C@H]1C[C@H]2c3[nH]c4cccc(-c5cccc(F)c5)c4c3CCN2C(=O)[C@H]1[C@H](C)O | · | – | – | ·
Cc1coc2c1C(=O)C(=O)c1c-2ccc2c(C)cccc12 | 40 | · | · | ·
COC(=O)[C@]12C[C@H](CC(=O)NCc3ccc(C)o3)C(=O)N(Cc3ccco3)C1=C[C@H](C1CCCC1)O[C@@H]2C | · | – | – | ·
O=C(Nc1ccc(Cl)cc1)c1cc2c(cc1O)[nH]c1ccccc12 | – | 51 | – | –
CCNC(=O)N(C)[C@H]1C[C@@H](c2ccccc2)N(C(C)=O)C[C@H]1CO | · | – | – | ·
SMILES | HTRA1 inhibitor | SIAE inh | ABHD4 inh | RBBP9 inhibitor
COc1cccc2c1C(=O)c1c(O)c3c(c(O)c1C2=O)C[C@@](O)(C(=O)CO)C[C@@H]3O[C@H]1C[C@H](N)[C@@H](O)[C@H](C)O1 | 69 | · | · | ·
CCCOC(=O)C1C2C=CC3(CN(c4ccc(Cl)c(F)c4)C(=O)C13)O2 (configuration not stated) | – | 49 | – | –
CCN=C1NC(c2cccc(Cl)c2)C(C(=O)OC)=C(C)N1Cc1ccc(C(F)(F)F)cc1 (configuration not stated) | · | – | – | ·
Cc1ncc(CO)c(/C=N/NC(=S)Nc2ccc(Cl)c(Cl)c2)c1O | – | 19 | – | –
O=C(NCC1CCCCC1)c1cc2ccccc2cc1O | – | – | – | ·
Cc1cc(C)n2c(Nc3ccc4c(c3)OCCO4)c(CC(C)C)nc2n1 | · | – | – | ·
Cc1nc(CN2CCN(Cc3nc(C(c4ccccc4)c4ccccc4)no3)CC2)cs1 | · | – | – | –
Cc1ccc(NC(=O)CCCN2C(=O)/C(=C/C=C/c3ccccc3)SC2=S)cc1 | – | – | – | –
S=C1Nc2ccccc2CS1 | – | – | – | ·
CCOc1cc(C)c(S(=O)(=O)Nc2ccc(Cl)cn2)cc1C | – | – | – | –
O=C(CSc1cn(CCNC(=O)c2ccccc2)c2ccccc12)NCc1ccco1 | – | 18 | – | –
CCOc1c(Br)cc(CNc2ccc3c(c2)OCCO3)cc1OC | – | 29 | – | –

High-throughput results as filed in PubChem BioAssay.
